In ChEMBL document CHEMBL1932986, “Synthesis and in vitro antimycobacterial activity of compounds derived from (R)- and (S)-2-amino-1-butanol - The crucial role of the configuration” (Eur J Med Chem, 2012):

Experiments:
Type in all cases: functional
Bacillus subtilis [1] = experiment: Antibacterial activity against Bacillus subtilis ATCC 6633 at 5 mg/ml after 24 hrs by agar diffusion test; conditions: ATCC 6633, 24 h, read-out: DIZ
Procedure, shortened: (§1)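 Agar diffusion: bacteria grown 24 h at 37 °C on nutrient agar; wells cut in the seeded agar are filled with compound solution in DMSO. Read-out is the diameter of the clear zone around the application point.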

Priestia megaterium [2] = experiment: Antibacterial activity against Bacillus megaterium NRRL 1353895 at 5 mg/ml after 24 hrs by agar diffusion test; conditions: NRRL 1353895, 24 h, read-out: DIZ
Procedure, shortened: (§2)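 Agar diffusion: wells in agar filled with […] DMSO solution of compound at various concentrations; diameter of clear zone around application point measured. Bacteria grown 24 h at 37 °C on nutrient agar. Compounds first screened at 50 mg/ml; those active then tested at lower concentrations. Bracketed value = lowest concentration (mg/ml) giving zone >11 mm, reported only if activity retained at ≤1.25 mg/ml.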

Micrococcus luteus [3] = experiment: Antibacterial activity against Sarcina lutea ATCC 9341 at 25 mg/ml after 24 hrs by agar diffusion test; conditions: ATCC 9341, 24 h, read-out: DIZ
Procedure, shortened: (§3)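 Agar diffusion: bacteria grown 24 h at 37 °C on nutrient agar. Wells in the agar are filled with […] of compound solution in DMSO at various concentrations. The diameter of the clear zone around the application point is measured. Bracketed values give the lowest concentration (mg/ml) that produces a zone >11 mm. A first screen is run at 50 mg/ml.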

Bacillus mycoides [4] = experiment: Antibacterial activity against Bacillus mycoides DSMZ 274 at 1 mg/ml after 24 hrs by agar diffusion test; conditions: DSMZ 274, 24 h, read-out: DIZ; procedure, shortened: as §2
Priestia megaterium [5] = experiment: Antibacterial activity against Bacillus megaterium NRRL 1353895 at 25 mg/ml after 24 hrs by agar diffusion test; conditions: NRRL 1353895, 24 h, read-out: DIZ; procedure, shortened: as §2
Micrococcus luteus [6] = experiment: Antibacterial activity against Sarcina lutea ATCC 9341 at 5 mg/ml after 24 hrs by agar diffusion test; conditions: ATCC 9341, 24 h, read-out: DIZ; procedure, shortened: as §3
Escherichia coli [7] = experiment: Antibacterial activity against Escherichia coli ATCC 8739 at 1 mg/ml after 24 hrs by agar diffusion test; conditions: ATCC 8739, 24 h, read-out: DIZ; procedure, shortened: as §2
Acinetobacter johnsonii [8] = experiment: Antibacterial activity against Acinetobacter johnsonii ATCC 17909 at 5 mg/ml after 24 hrs by agar diffusion test; conditions: ATCC 17909, 24 h, read-out: DIZ; procedure, shortened: as §2
Micrococcus luteus [9] = experiment: Antibacterial activity against Micrococcus luteus ATCC 9631 at 1 mg/ml after 24 hrs by agar diffusion test; conditions: ATCC 9631, 24 h, read-out: DIZ; procedure, shortened: as §2
Bacillus cereus [10] = experiment: Antibacterial activity against Bacillus cereus ATCC 11778 at 5 mg/ml after 24 hrs by agar diffusion test; conditions: ATCC 11778, 24 h, read-out: DIZ; procedure, shortened: as §2
Bacillus cereus [11] = experiment: Antibacterial activity against Bacillus cereus ATCC 11778 at 25 mg/ml after 24 hrs by agar diffusion test; conditions: ATCC 11778, 24 h, read-out: DIZ; procedure, shortened: as §2
Micrococcus luteus [12] = experiment: Antibacterial activity against Micrococcus luteus ATCC 9631 at 5 mg/ml after 24 hrs by agar diffusion test; conditions: ATCC 9631, 24 h, read-out: DIZ; procedure, shortened: as §2
Bacillus [13] = experiment: Antibacterial activity against Bacillus idosus B 241 at 5 mg/ml after 24 hrs by agar diffusion test; conditions: B 241, 24 h, read-out: DIZ; procedure, shortened: as §2
Priestia megaterium [14] = experiment: Antibacterial activity against Bacillus megaterium NRRL 1353895 at 1 mg/ml after 24 hrs by agar diffusion test; conditions: NRRL 1353895, 24 h, read-out: DIZ; procedure, shortened: as §2
Staphylococcus aureus [15] = experiment: Antibacterial activity against Staphylococcus aureus NRRL B 313 at 5 mg/ml after 24 hrs by agar diffusion test; conditions: NRRL B 313, 24 h, read-out: DIZ; procedure, shortened: as §3
Bacillus [16] = experiment: Antibacterial activity against Bacillus idosus B 241 at 25 mg/ml after 24 hrs by agar diffusion test; conditions: B 241, 24 h, read-out: DIZ; procedure, shortened: as §2
Staphylococcus aureus [17] = experiment: Antibacterial activity against Staphylococcus aureus NRRL B 313 at 25 mg/ml after 24 hrs by agar diffusion test; conditions: NRRL B 313, 24 h, read-out: DIZ; procedure, shortened: as §3
Escherichia coli [18] = experiment: Antibacterial activity against Escherichia coli ATCC 8739 at 5 mg/ml after 24 hrs by agar diffusion test; conditions: ATCC 8739, 24 h, read-out: DIZ; procedure, shortened: as §2
Bacillus [19] = experiment: Antibacterial activity against Bacillus idosus B 241 at 1 mg/ml after 24 hrs by agar diffusion test; conditions: B 241, 24 h, read-out: DIZ; procedure, shortened: as §2
Escherichia coli [20] = experiment: Antibacterial activity against Escherichia coli ATCC 8739 at 25 mg/ml after 24 hrs by agar diffusion test; conditions: ATCC 8739, 24 h, read-out: DIZ; procedure, shortened: as §2
Acinetobacter johnsonii [21] = experiment: Antibacterial activity against Acinetobacter johnsonii ATCC 17909 at 25 mg/ml after 24 hrs by agar diffusion test; conditions: ATCC 17909, 24 h, read-out: DIZ; procedure, shortened: as §2
Bacillus cereus [22] = experiment: Antibacterial activity against Bacillus cereus ATCC 11778 at 1 mg/ml after 24 hrs by agar diffusion test; conditions: ATCC 11778, 24 h, read-out: DIZ; procedure, shortened: as §2
Bacillus subtilis [23] = experiment: Antibacterial activity against Bacillus subtilis ATCC 6633 at 1 mg/ml after 24 hrs by agar diffusion test; conditions: ATCC 6633, 24 h, read-out: DIZ; procedure, shortened: as §2
Staphylococcus aureus [24] = experiment: Antibacterial activity against Staphylococcus aureus NRRL B 313 at 1 mg/ml after 24 hrs by agar diffusion test; conditions: NRRL B 313, 24 h, read-out: DIZ; procedure, shortened: as §1
Acinetobacter johnsonii [25] = experiment: Antibacterial activity against Acinetobacter johnsonii ATCC 17909 at 1 mg/ml after 24 hrs by agar diffusion test; conditions: ATCC 17909, 24 h, read-out: DIZ; procedure, shortened: as §2
Micrococcus luteus [26] = experiment: Antibacterial activity against Sarcina lutea ATCC 9341 at 1 mg/ml after 24 hrs by agar diffusion test; conditions: ATCC 9341, 24 h, read-out: DIZ; procedure, shortened: as §2
Bacillus subtilis [27] = experiment: Antibacterial activity against Bacillus subtilis ATCC 6633 at 25 mg/ml after 24 hrs by agar diffusion test; conditions: ATCC 6633, 24 h, read-out: DIZ; procedure, shortened: as §2
Bacillus mycoides [28] = experiment: Antibacterial activity against Bacillus mycoides DSMZ 274 at 5 mg/ml after 24 hrs by agar diffusion test; conditions: DSMZ 274, 24 h, read-out: DIZ; procedure, shortened: as §2
Micrococcus luteus [29] = experiment: Antibacterial activity against Micrococcus luteus ATCC 9631 at 25 mg/ml after 24 hrs by agar diffusion test; conditions: ATCC 9631, 24 h, read-out: DIZ; procedure, shortened: as §2
Bacillus mycoides [30] = experiment: Antibacterial activity against Bacillus mycoides DSMZ 274 at 25 mg/ml after 24 hrs by agar diffusion test; conditions: DSMZ 274, 24 h, read-out: DIZ; procedure, shortened: as §2

For `CN[C@@H]1[C@H](O[C@H]2[C@H](O[C@H]3[C@H](O)[C@@H](O)[C@H](N=C(N)N)[C@@H](O)[C@@H]3N=C(N)N)O[C@@H](C)[C@]2(O)C=O)O[C@@H](CO)[C@H](O)[C@H]1O` [STREPTOMYCIN], the zone of inhibition at 5000 µg/mL (Bacillus subtilis [1]) was 30 mm, the zone of inhibition at 5000 µg/mL (Priestia megaterium [2]) was 25 mm and the zone of inhibition at 25000 µg/mL (Micrococcus luteus [3]) was 27 mm. It also gave a zone of inhibition at 1000 µg/mL (Bacillus mycoides [4]) of 25 mm, a zone of inhibition at 25000 µg/mL (Priestia megaterium [5]) of 30 mm and a zone of inhibition at 5000 µg/mL (Micrococcus luteus [6]) of 22 mm. It also gave a zone of inhibition at 1000 µg/mL (Escherichia coli [7]) of 23 mm, a zone of inhibition at 5000 µg/mL (Acinetobacter johnsonii [8]) of 24 mm and a zone of inhibition at 1000 µg/mL (Micrococcus luteus [9]) of 20 mm. For the same compound, the zone of inhibition at 5000 µg/mL (Bacillus cereus [10]) was 28 mm, the zone of inhibition at 25000 µg/mL (Bacillus cereus [11]) was 30 mm and the zone of inhibition at 5000 µg/mL (Micrococcus luteus [12]) was 25 mm. It also gave a zone of inhibition at 5000 µg/mL (Bacillus [13]) of 27 mm, a zone of inhibition at 1000 µg/mL (Priestia megaterium [14]) of 20 mm and a zone of inhibition at 5000 µg/mL (Staphylococcus aureus [15]) of 26 mm. For the same compound, the zone of inhibition at 25000 µg/mL (Bacillus [16]) was 30 mm, the zone of inhibition at 25000 µg/mL (Staphylococcus aureus [17]) was 32 mm and the zone of inhibition at 5000 µg/mL (Escherichia coli [18]) was 26 mm. For the same compound, the zone of inhibition at 1000 µg/mL (Bacillus [19]) was 21 mm, the zone of inhibition at 25000 µg/mL (Escherichia coli [20]) was 35 mm and the zone of inhibition at 25000 µg/mL (Acinetobacter johnsonii [21]) was 30 mm. For the same compound, the zone of inhibition at 1000 µg/mL (Bacillus cereus [22]) was 23 mm, the zone of inhibition at 1000 µg/mL (Bacillus subtilis [23]) was 25 mm and the zone of inhibition at 1000 µg/mL (Staphylococcus aureus [24]) was 20 mm. The zone of inhibition at 1000 µg/mL (Acinetobacter johnsonii [25]) was 20 mm, the zone of inhibition at 1000 µg/mL (Micrococcus luteus [26]) was 19 mm and the zone of inhibition at 25000 µg/mL (Bacillus subtilis [27]) was 35 mm. For the same compound, the zone of inhibition at 5000 µg/mL (Bacillus mycoides [28]) was 30 mm, the zone of inhibition at 25000 µg/mL (Micrococcus luteus [29]) was 30 mm and the zone of inhibition at 25000 µg/mL (Bacillus mycoides [30]) was 35 mm.
